# Data as given in ChEMBL document CHEMBL1134840, “Synthesis and antiviral activity of novel acyclic nucleoside analogues of 5-(1-azido-2-haloethyl)uracils” (J Med Chem, 2001).
# How the values were obtained:
# [1] = Cytotoxicity against human foreskin fibroblast cell proliferation; type: cell-based; conditions: human foreskin fibroblast cells (proliferating)
# Method in brief: (§1)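 Proliferating HFF cells; growth inhibition expressed as IC50. Compounds tested up to top concentrations of 130–310 μM.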
# [2] = Inhibitory activity against human foreskin fibroblast cell proliferation; type: functional, cell-based; method in brief: as §1
# [3] = test system: Human betaherpesvirus 5; assay: Antiviral activity against human cytomegalovirus; type: functional, organism-based
# Method in brief: (§2)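 CPE inhibition and plaque reduction assays in human foreskin fibroblast (HFF) or Vero cells, run under the NIH Antiviral Research Branch program. Virus strains: HCMV AD-169, HSV-2 MS, VZV Ellen. Acyclovir or ganciclovir served as reference drug.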
# [4] = In vitro cytotoxicity against stationary phase vero cells; type: cell-based; conditions: chlorocebus sabaeus
# Method in brief: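 Stationary-phase Vero cells; cytotoxicity read by MTT assay and expressed as CC50. Compounds tested up to top concentrations of 260–620 μM.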
# [5] = In vitro cytotoxicity against stationary phase human foreskin fibroblast cells; type: cell-based
# Method in brief: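 Stationary-phase HFF cells; cytotoxicity read by neutral red uptake and expressed as CC50. Compounds tested up to top concentrations of 240–340 μM.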
# [6] = test system: Human alphaherpesvirus 3; assay: In vitro antiviral activity against Varicella zoster virus; type: functional, organism-based; method in brief: as §2
# [7] = test system: Anas sp.; assay: (§3) In vitro antiviral activity against duck hepatitis B virus (DHBV); type: functional, organism-based
# Method in brief: (§4)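 Virus replication inhibition measured in primary hepatocyte cultures prepared from congenitally DHBV-infected ducks.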
# [8] = test system: Human alphaherpesvirus 2; assay: In vitro antiviral activity against Herpes simplex virus type 2; type: functional, organism-based; method in brief: as §2
# [9] = test system: Human alphaherpesvirus 1; assay: In vitro antiviral activity against Herpes simplex virus type 1; type: functional, organism-based
# Method in brief: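 HSV-1 strains tested: KOS and E-377 (both TK+), and the TK-deficient mutant KOSSB in Vero cells. E-377 was assayed by CPE inhibition and plaque reduction under the NIH program. Acyclovir or ganciclovir served as reference.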
# [10] = test system: Hepatitis B virus; assay: as §3; type: functional, organism-based; method in brief: as §4
SMILES,IC50 [2],CC50 [4],CC50 [5],further results
[N-]=[N+]=NC(CI)c1cn(CCC(CO)CO)c(=O)[nH]c1=O (configuration not stated),> 310 µM,,,IC50 [1]: > 260 µM; EC50 [3]: 14400 nM
[N-]=[N+]=NC(CCl)c1cn(CCC(CO)CO)c(=O)[nH]c1=O (configuration not stated),> 310 µM,> 260 µM,> 240 µM,
[N-]=[N+]=NC(CI)c1cn(COC(CO)CO)c(=O)[nH]c1=O (configuration not stated),> 130 µM,> 260 µM,> 240 µM,EC50 [6]: 2400 nM
[N-]=[N+]=NC(CBr)c1cn(COC(CO)CO)c(=O)[nH]c1=O (configuration not stated),> 130 µM,> 260 µM,> 240 µM,
[N-]=[N+]=NC(CI)c1cn(COCCO)c(=O)[nH]c1=O (configuration not stated),> 130 µM,> 260 µM,> 240 µM,
[N-]=[N+]=NC(CBr)c1cn(COCCO)c(=O)[nH]c1=O (configuration not stated),> 130 µM,> 260 µM,> 240 µM,
[N-]=[N+]=NC(CCl)c1cn([C@H]2C[C@H](O)[C@@H](CO)O2)c(=O)[nH]c1=O (some centres not stated),,,,EC50 [6]: 4500 nM; EC50 [7]: 15 µM; EC50 [8]: 2900 nM; EC50 [9]: 60 nM
[N-]=[N+]=NC(CBr)c1cn([C@H]2C[C@H](O)[C@@H](CO)O2)c(=O)[nH]c1=O (some centres not stated),,,,EC50 [7]: 2.6 µM
[N-]=[N+]=NC(CCl)c1cn([C@@H]2O[C@H](CO)[C@@H](O)[C@@H]2O)c(=O)[nH]c1=O (some centres not stated),,,,EC50 [6]: 80 nM; EC50 [9]: 460 nM; EC50 [3]: 1450 nM
[N-]=[N+]=NC(CCl)c1cn(COC(CO)CO)c(=O)[nH]c1=O (configuration not stated),> 130 µM,> 260 µM,> 240 µM,
[N-]=[N+]=NC(CCl)c1cn(COCCO)c(=O)[nH]c1=O (configuration not stated),> 130 µM,> 260 µM,> 240 µM,
[N-]=[N+]=NC(CBr)c1cn(CCC(CO)CO)c(=O)[nH]c1=O (configuration not stated),> 270 µM,> 260 µM,> 240 µM,EC50 [3]: 2700 nM
Nc1nc2c(ncn2COCCO)c(=O)[nH]1 [ACYCLOVIR],,,,EC50 [6]: 2600 nM
Nc1nc2c(ncn2COC(CO)CO)c(=O)[nH]1 [GANCICLOVIR],156 µM,,,EC50 [10]: 4000 nM; EC50 [3]: 230 nM
Nc1nc(O)c2ncn(CCC(CO)CO)c2n1 [PENCICLOVIR],,,,EC50 [10]: 700 nM
